High-throughput results: PubChem BioAssay, several laboratories
Most compounds without a hit are left out; they make up all but 2.5% or so of the library.
NadD block: NadD (S. aureus) enzyme inhibition | inhibition, % at 20 µM | purified NadD enzyme, colorimetric absorbance read-out | 360,000 compounds, 0.78% hits; in the data active means inhibition above about 26%
ABHD5-PLIN5 inh: ABHD5-PLIN5 protein interaction inhibition; 360,000 compounds, 0.78% hits; AID 602281; Split G. princeps luciferase complementation, luminescence, 4 h; Q00G26+Q8WTS1; inhibition, % at 4 µM;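 active means inhibition above the mean inhibition across every tested compound plus 3 SD, cut at about 22% in these data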;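 further: 0% = DMSO only wells and the 100% control is not disclosed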
SENP1 inh: SENP1 (human) catalytic domain inhibition; recombinant SENP1 catalytic domain, CyPet-SUMO1-YPet FRET cleavage; inhibition, % at 10 µM; 360,000 compounds, 0.21% hits;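 active means inhibition at least 30% at 10 µM, raw YFP signal under a set limit, fluorescence ratio 0.5 to 1.5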;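 further: 0% = enzyme with DMSO and 100% = no enzyme wells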
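Test system: human SENP1 catalytic domain; medium: Tris pH 8 buffer plus EDTA, NaCl, BME, BSA, NP40, catalase; incubation: 50 min reaction at room temperature; technique: FRET, CFP and YFP emission; controls: no-enzyme low control and enzyme-plus-DMSO high control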
Beta2AR agonist: agonists of human beta-2 adrenergic receptor inducing internalization; 340,000 compounds, 0.43% hits; P07550; Am2.2-beta2AR cells, FAP receptor internalization, flow cytometry; response, % (test concentration not listed);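 active means response above a set limit, near 3 SD of response in nonfluorescent compounds, cut at about 42% in these data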
GRK2 inh: human GRK2 inhibition via aptamer displacement; AID 488847; 330,000 compounds, 0.59% hits; P25098; inhibition of aptamer binding, % at 10 µM; bead flow cytometry, FAM-aptamer displacement from GRK2;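 active means inhibition of aptamer binding above 40%, roughly 3 SD of noise, on plates passing a quality check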;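 further: median bead fluorescence of bound FAM aptamer so fluorescent compounds give negative values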
ABHD5-PLIN5 conf: confirmation of human ABHD5-PLIN5 interaction inhibitors; shares compounds with ABHD5-PLIN5 inh; inhibition, % at 4 µM; 2,200 compounds, 67% hits; biochemical ABHD5-PLIN5 interaction, luminescence; in the data active means inhibition above about 23%;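 further: 0% = DMSO vehicle wells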
HNF4 counter: HNF4 split-luciferase signal hit, counter-screen | shares compounds with ABHD5-PLIN5 inh | HNF4 dimerization, luminescence, biochemical | inhibition, % at 4 µM | 2,200 compounds, 77% hits;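 active means mean inhibition across replicate wells exceeding the computed hit threshold, cut at about 13% in these data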;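 further: light from luciferase halves that rejoin when HNF4 fusion proteins dimerize; 0% = DMSO only wells and the 100% control is not given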
Target sequence (P41235 whole entry, looked up, the tested form may be a part): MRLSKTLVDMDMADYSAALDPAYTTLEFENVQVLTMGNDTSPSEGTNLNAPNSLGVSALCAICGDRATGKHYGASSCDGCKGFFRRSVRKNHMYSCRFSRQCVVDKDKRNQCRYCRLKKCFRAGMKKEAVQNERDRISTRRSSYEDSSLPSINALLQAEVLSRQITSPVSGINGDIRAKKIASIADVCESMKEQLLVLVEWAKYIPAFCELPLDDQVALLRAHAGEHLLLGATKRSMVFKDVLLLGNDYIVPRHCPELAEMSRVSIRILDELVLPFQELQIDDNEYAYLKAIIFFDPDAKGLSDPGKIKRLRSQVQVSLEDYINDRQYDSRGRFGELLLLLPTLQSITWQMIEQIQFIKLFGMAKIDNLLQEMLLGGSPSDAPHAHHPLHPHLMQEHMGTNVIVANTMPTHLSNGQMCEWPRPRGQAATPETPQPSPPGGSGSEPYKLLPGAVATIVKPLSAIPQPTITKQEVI
* hit, by the source's call; x = no result shown.

SMILES | NadD block | ABHD5-PLIN5 inh | SENP1 inh | Beta2AR agonist | GRK2 inh | ABHD5-PLIN5 conf | HNF4 counter
NC(=O)C1CCN(C(=O)c2cc(-c3ccc(Cl)s3)nc3ccccc23)CC1 | -1 | 19 | -60 | 8 | 0 | x | x
CC(C)(C)Nc1nc(Cl)nc(N(C#N)CN2C(=O)c3ccccc3S2(=O)=O)n1 | 1 | 33* | 2 | 45* | 0 | 30* | 24*
COc1cc2cc(/C=C/C(=O)c3ccco3)c(Cl)nc2cc1OC | 6 | 38* | 3 | -35 | 31 | 90* | 82*
N=C1C=CC(=C(c2ccc(N)cc2)c2ccc(N)cc2)C=C1 | -1 | 34* | 48 | -15 | x | 56* | 60*
Cc1ccc2oc(C(=O)N3CCN(Cc4nccn4C)CC3)c(C)c2c1 | 4 | 2 | 2 | -2 | 0 | x | x
CCOc1cc(/C=N/NC(N)=O)ccc1OC(=O)c1ccc(C)cc1 | x | x | x | x | 3 | x | x
COC(=O)c1cc(S(=O)(=O)N2CCOCC2)c(Cl)cc1N1CCOCC1 | 1 | -1 | 1 | 9 | 1 | x | x
CC(C)c1ccc(NC(=O)CN2CCN(C(=O)C3CCCO3)CC2)cc1 (stereo not drawn) | -2 | 2 | 0 | 8 | 0 | x | x
O=S(=O)(c1ccc2nc(-c3ccco3)c(-c3ccco3)nc2c1)N1CCOCC1 | 11 | 26* | 11 | -4 | 11 | 78* | 62*
Cc1ccc(-n2cc(-c3ccccc3)c3c(N4CCN(C)CC4)ncnc32)cc1 | -9 | 24* | 1 | 0 | 1 | 11 | 1
NS(=O)(=O)c1ccc(N2CCCCCC2)c([N+](=O)[O-])c1 | -2 | 74* | 3 | -4 | 2 | 2 | 13*
CCCC(=O)N1CCC1(C)C(=O)NS(=O)(=O)c1cc(C)ccc1F (stereo not drawn) | 0 | 7 | 1 | x | x | x | x
COc1ccccc1NC(=O)c1ccc(NC(=O)CN2C(=O)CN(C)C2=O)cc1 | -4 | -10 | 1 | 3 | 0 | x | x
Cc1c(NC(=O)c2cc(-c3ccccc3)nc3ccccc23)c(=O)n(-c2ccccc2)n1C | 4 | 5 | 0 | 8 | 0 | x | x
COc1ccc(C=CC(=O)c2ccc3cc(OC)c(OC)cc3c2)cc1OC | -18 | 41* | -32 | x | x | 41* | 26*
O=C(NCc1cccc(F)c1)c1cccc2c1C(=O)c1ccc(N3CCOCC3)cc1S2(=O)=O | 8 | 25* | -29 | 9 | 1 | -1 | 16*
CCn1c(=O)cc(N2CCOCC2)[nH]c1=O | 0 | -1 | -1 | 2 | 0 | x | x
Cc1cc2c(c(=O)n1Cc1ccco1)C(c1cccnc1)C(C#N)=C(N)O2 (stereo not drawn) | 5 | 42* | -26 | 10 | 4 | 9 | 24*
CCCOc1ccc(C(=O)NNC(=S)NC(=O)c2ccccc2)cc1 | 1 | -6 | 4 | -5 | 0 | x | x
O=C(COC(=O)Cc1c(Cl)cccc1Cl)NCc1ccco1 | -2 | 8 | 0 | -18 | 6 | x | x
COc1ccc(CCNC(=O)c2cccc(NS(=O)(=O)c3ccccc3F)c2)cc1OC | -2 | 0 | -1 | 8 | 0 | x | x
CC1(c2ccc([N+](=O)[O-])cc2)Nc2ccccc2S1 (stereo not drawn) | -3 | 35* | 5 | -2 | 0 | -5 | -9
COc1ccccc1C(=O)/C=C/c1ccc(N2CCCCC2)c([N+](=O)[O-])c1 | 5 | 37* | 4 | 0 | 0 | 64* | 67*
COc1cc(/C=C2\CC/C(=C\c3cc(OC)c(OC)c(OC)c3)C2=O)cc(OC)c1OC | -11 | 3 | -29 | 8 | 22 | x | x
CC1(C)Cc2cccc(OCC(=O)N3CCN(c4ccccc4)CC3)c2O1 | -8 | 82* | 3 | -3 | 2 | 1 | 0
CNc1ccc(Br)cc(C(=O)/C=C/c2cccc(OC)c2)c1=O | 14 | 30* | -20 | 16 | 5 | 65* | 49*
O=C1/C(=C/c2cccnc2)CCc2c1[nH]c1ccccc21 | 4 | 7 | 4 | -10 | 0 | x | x
Cc1cc(C)c2sc(N(CCCN(C)C)C(=O)CN3C(=O)c4ccccc4C3=O)nc2c1 | -9 | 24* | 3 | -3 | 0 | 14 | 4
